According to ChEMBL document CHEMBL1125823, “2-Phenylindole-linked [2-(aminoalkyl)pyridine]dichloroplatinum(II): complexes with a selective action on estrogen receptor positive mammary tumors” (1991):

How the values were obtained:
[1] = tested on: MCF7; test: Effect on Estrogen receptor positive MCF-7 human breast cancer cell proliferation at 1x10E-6M (control = 66.9+/-7.0); format: functional
Outline: (§1)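 MCF-7 cells were kept in MEM with 5% charcoal-treated newborn calf serum and phenol red for 2 weeks, then about 2×10^4 cells were plated per well. Compounds in 0.1% DMF were added 2 days later and renewed on day 4; DMF alone served as control. Coulter cell counts were taken on day 5; mean of six dishes ± SD; % T/C.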

[2] = target: T1, Estrogen receptor (Mus musculus) (UniProt O08537+P19785); test: Anti-uterotrophic effect in mice as relative uterine weight(mg) at 250 ug; format: functional
Outline: (§2)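 Immature mice received the compound sc per animal on three consecutive days, alone or with 0.4 µg estrone per animal per day. Uteri were taken 24 h after the last injection, Bouin-fixed, dried at 100 °C for 24 h and weighed. Relative uterus weight = dry weight (mg)/body weight (g) × 100; mean of 6-10 animals ± SD; Mann-Whitney U test.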
Target sequence in this assay (P19785 whole entry, looked up, chain 1 of 2): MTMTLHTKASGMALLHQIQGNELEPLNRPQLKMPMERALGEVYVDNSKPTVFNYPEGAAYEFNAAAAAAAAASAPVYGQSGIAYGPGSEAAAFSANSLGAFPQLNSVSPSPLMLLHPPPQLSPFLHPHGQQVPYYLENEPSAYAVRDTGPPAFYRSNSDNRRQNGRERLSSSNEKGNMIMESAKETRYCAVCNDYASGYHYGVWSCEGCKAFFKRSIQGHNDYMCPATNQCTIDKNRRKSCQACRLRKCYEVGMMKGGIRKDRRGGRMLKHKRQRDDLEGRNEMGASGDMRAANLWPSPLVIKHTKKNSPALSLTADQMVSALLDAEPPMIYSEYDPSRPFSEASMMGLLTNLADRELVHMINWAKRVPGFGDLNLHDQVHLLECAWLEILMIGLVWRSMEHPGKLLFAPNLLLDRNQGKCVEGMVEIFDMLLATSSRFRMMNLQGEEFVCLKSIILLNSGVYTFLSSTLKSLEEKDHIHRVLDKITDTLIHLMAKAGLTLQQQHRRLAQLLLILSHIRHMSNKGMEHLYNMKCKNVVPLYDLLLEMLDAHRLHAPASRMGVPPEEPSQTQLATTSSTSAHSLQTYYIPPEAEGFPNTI
Target sequence in this assay (O08537 whole entry, looked up, chain 2 of 2): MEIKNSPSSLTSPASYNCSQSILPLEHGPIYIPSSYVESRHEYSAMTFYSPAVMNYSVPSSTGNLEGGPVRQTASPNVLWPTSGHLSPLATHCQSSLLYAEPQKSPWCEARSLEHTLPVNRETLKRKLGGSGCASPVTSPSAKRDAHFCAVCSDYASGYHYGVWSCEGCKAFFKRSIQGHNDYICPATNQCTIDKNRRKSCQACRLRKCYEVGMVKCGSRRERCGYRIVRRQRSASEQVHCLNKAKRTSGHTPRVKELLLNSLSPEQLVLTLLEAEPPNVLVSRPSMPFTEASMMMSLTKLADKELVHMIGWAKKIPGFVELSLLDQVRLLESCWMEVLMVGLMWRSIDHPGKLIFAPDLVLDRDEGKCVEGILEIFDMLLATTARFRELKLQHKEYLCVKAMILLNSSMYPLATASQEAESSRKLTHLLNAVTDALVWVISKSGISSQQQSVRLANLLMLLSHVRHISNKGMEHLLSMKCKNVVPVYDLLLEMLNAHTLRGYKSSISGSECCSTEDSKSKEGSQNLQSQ

[3] = tested on: MCF7; test: Effect on [3H]thymidine incorporation into estrogen receptor positive MCF-7 human breast cancer cells at 1*10^-6 M (control = 28.2+/-3.0); format: functional
Outline: (§3)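 MCF-7 cells were grown in MEM with charcoal-treated 5% newborn calf serum and phenol red, then treated with compounds in 0.1% DMF (renewed on day 4) alongside DMF controls. They were labeled 3 days later with 1 µCi [³H]thymidine per well for 2 h, and incorporated radioactivity per dish was measured; mean of six dishes ± SD; % T/C.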

[4] = target: T1, Estrogen receptor (Mus musculus); test: Uterotrophic effect in mice as relative uterine weight(mg) at 250 ug (control = 12.3+/-3.7); format: functional, tissue-based
Outline: (§4)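 Immature mice dosed sc per animal on three consecutive days; vehicle controls. Killed and weighed 24 h after last injection; uteri fixed in Bouin solution 2 h, washed with alcoholic LiCl, dried at 100 °C for 24 h. Relative uterus weight = uterine dry weight (mg)/body weight (g) × 100; mean of 6-10 animals ± SD.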
Target sequence in this assay (P19785 whole entry, looked up, chain 1 of 2): as the sequence (P19785 whole entry, looked up, chain 1 of 2) above
Target sequence in this assay (O08537 whole entry, looked up, chain 2 of 2): as the sequence (O08537 whole entry, looked up, chain 2 of 2) above

[5] = tested on: MCF7; test: Effect on [3H]thymidine incorporation into estrogen receptor positive MCF-7 human breast cancer cells at 1x10E-6M; format: functional; outline: as §3
[6] = target: T1, Estrogen receptor (Mus musculus); test: Uterotrophic effect in mice as relative uterine weight(mg) at 25 ug (control = 12.3+/-3.7); format: functional, tissue-based; outline: as §4
Target sequence in this assay (P19785 whole entry, looked up, chain 1 of 2): as the sequence (P19785 whole entry, looked up, chain 1 of 2) above
Target sequence in this assay (O08537 whole entry, looked up, chain 2 of 2): as the sequence (O08537 whole entry, looked up, chain 2 of 2) above

[7] = tested on: MCF7; test: Effect on [3H]thymidine incorporation into estrogen receptor positive MCF-7 human breast cancer cells at 5x10E-6M (control = 28.2+/-3.0); format: functional
Outline: (§5)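 MCF-7 cells in improved MEM with glutamine, gentamycin and 5% newborn calf serum, switched to charcoal-treated serum two weeks ahead; phenol red present; 37 °C, 5% CO2. About 2×10^4 cells plated per well; compound in 0.1% DMF added 2 days later, renewed on day 4; labelled 3 days later with 1 μCi [3H]thymidine per well for 2 h; cpm/dish, mean of six dishes ± SD.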

[8] = tested on: MCF7; test: Effect on Estrogen receptor positive MCF-7 human breast cancer cell proliferation at 5x10E-6M (control = 66.9+/-7.0); format: functional; outline: as §1
[9] = tested on: MCF7; test: Effect on Estrogen receptor positive MCF-7 human breast cancer cell proliferation at 5x10E-6M; format: functional; outline: as §1
[10] = tested on: MCF7; test: Effect on Estrogen receptor positive MCF-7 human breast cancer cell proliferation at 1x10E-6M; format: functional; outline: as §1
[11] = tested on: MCF7; test: Effect on [3H]thymidine incorporation into estrogen receptor positive MCF-7 human breast cancer cells at 5x10E-6M; format: functional; outline: as §5
[12] = tested on: MCF7; test: Effect on [3H]thymidine incorporation into estrogen receptor positive MCF-7 human breast cancer cells at 1x10E-6M (control = 43.4+/-1.8); format: functional; outline: as §3
[13] = target: T1, Estrogen receptor (Mus musculus); test: Uterotrophic effect in mice as relative uterine weight(mg) at 15 ug (control = 14.6+/-2.7); format: functional, tissue-based; outline: as §4
Target sequence in this assay (O08537 whole entry, looked up): as the sequence (O08537 whole entry, looked up, chain 2 of 2) above
Target sequence in this assay (P19785 whole entry, looked up): as the sequence (P19785 whole entry, looked up, chain 1 of 2) above

[14] = tested on: MCF7; test: Effect on Estrogen receptor positive MCF-7 human breast cancer cell proliferation at 5x10E-6M (control = 62.3+/-8.8); format: functional; outline: as §1
[15] = target: T1, Estrogen receptor (Mus musculus); test: Anti-uterotrophic effect in mice as relative uterine weight(mg) at 150 ug; format: functional; outline: as §2
Target sequence in this assay (O08537 whole entry, looked up): as the sequence (O08537 whole entry, looked up, chain 2 of 2) above
Target sequence in this assay (P19785 whole entry, looked up): as the sequence (P19785 whole entry, looked up, chain 1 of 2) above

[16] = target: T1, Estrogen receptor (Mus musculus); test: Percent inhibition of estrone stimulated uterotrophic effect in mice at 150 ug; format: functional
Outline: (§6)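 Immature mice given test compound per animal sc on three consecutive days together with 0.4 μg estrone/animal/day. Killed 24 h after last injection; uteri fixed in Bouin, dried 100 °C 24 h and weighed. Inhibition = 100 − [(W_S,T − W_V)/(W_S − W_V) × 100] using relative uterus weights; 6-10 animals; Wilcoxon-Mann-Whitney U test.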
Target sequence in this assay (O08537 whole entry, looked up): as the sequence (O08537 whole entry, looked up, chain 2 of 2) above
Target sequence in this assay (P19785 whole entry, looked up): as the sequence (P19785 whole entry, looked up, chain 1 of 2) above

[17] = target: T1, Estrogen receptor (Mus musculus); test: Uterotrophic effect in mice as relative uterine weight(mg) at 150 ug (control = 14.6+/-2.7); format: functional, tissue-based; outline: as §4
Target sequence in this assay (O08537 whole entry, looked up): as the sequence (O08537 whole entry, looked up, chain 2 of 2) above
Target sequence in this assay (P19785 whole entry, looked up): as the sequence (P19785 whole entry, looked up, chain 1 of 2) above

[18] = target: T1, Estrogen receptor (Mus musculus); test: Percent inhibition of estrone stimulated uterotrophic effect in mice at 15 ug; format: functional; outline: as §6
Target sequence in this assay (O08537 whole entry, looked up): as the sequence (O08537 whole entry, looked up, chain 2 of 2) above
Target sequence in this assay (P19785 whole entry, looked up): as the sequence (P19785 whole entry, looked up, chain 1 of 2) above

[19] = tested on: MCF7; test: Effect on [3H]thymidine incorporation into estrogen receptor positive MCF-7 human breast cancer cells at 5x10E-6M (control = 43.4+/-1.8); format: functional; outline: as §5
[20] = target: T1, Estrogen receptor (Mus musculus); test: Anti-uterotrophic effect in mice as relative uterine weight(mg) at 15 ug; format: functional; outline: as §2
Target sequence in this assay (O08537 whole entry, looked up): as the sequence (O08537 whole entry, looked up, chain 2 of 2) above
Target sequence in this assay (P19785 whole entry, looked up): as the sequence (P19785 whole entry, looked up, chain 1 of 2) above

[21] = tested on: MCF7; test: Effect on Estrogen receptor positive MCF-7 human breast cancer cell proliferation at 1x10E-6M (control = 62.3+/-8.8); format: functional; outline: as §1
[22] = target: T1, Estrogen receptor (Mus musculus); test: Anti-uterotrophic effect in hormone-dependent transplant MXT bearing mice as relative uterine weight in treated and control mice at 20 mg (control=100+/-24); format: functional
Target sequence in this assay (P19785 whole entry, looked up, chain 1 of 2): as above
Target sequence in this assay (O08537 whole entry, looked up, chain 2 of 2): as the sequence (O08537 whole entry, looked up, chain 2 of 2) above

[23] = species: Mus musculus; test: Anti-tumor activity in hormone-dependent transplant MXT mammary tumor bearing mice at 20 mg (control=388+/-269); format: functional, organism-based
[24] = target: T1, Estrogen receptor (Mus musculus); test: Uterotrophic effect in mice as relative uterine weight(mg) at 250 ug (control = […]+/-1.7); format: functional, tissue-based
Target sequence in this assay (P19785 whole entry, looked up, chain 1 of 2): as the sequence (P19785 whole entry, looked up, chain 1 of 2) above
Target sequence in this assay (O08537 whole entry, looked up, chain 2 of 2): as the sequence (O08537 whole entry, looked up, chain 2 of 2) above

[25] = species: Mus musculus; test: Relative tumor weight in treated compared to control mice bearing hormone-dependent transplanted MXT mammary tumors at 20 mg; format: functional, organism-based
[26] = target: T1, Estrogen receptor (Mus musculus); test: Uterotrophic effect in mice as relative uterine weight(mg) at 25 ug (control = […]+/-1.7); format: functional, tissue-based
Target sequence in this assay (P19785 whole entry, looked up, chain 1 of 2): as the sequence (P19785 whole entry, looked up, chain 1 of 2) above
Target sequence in this assay (O08537 whole entry, looked up, chain 2 of 2): as the sequence (O08537 whole entry, looked up, chain 2 of 2) above

[27] = target: T1, Estrogen receptor (Mus musculus); test: Uterotrophic effect in mice as relative uterine weight(mg) at 150 ug (control = 12.3+/-3.7); format: functional, tissue-based; outline: as §4
[28] = target: T1, Estrogen receptor (Mus musculus); test: Uterotrophic effect in mice as relative uterine weight(mg) at 15 ug (control = 12.3+/-3.7); format: functional, tissue-based; outline: as §4

Relative uterus weight [2] | Relative uterus weight [15] | inhibition [16] | inhibition [18] | Relative uterus weight [20] | Compound | Cell no/dish [1] | Activity [3] | T/C [5] | Activity [7] | Cell no/dish [8] | T/C [9] | T/C [10] | T/C [11] | further results
46.6 mg |  |  |  |  | [5-hydroxy-3-methyl-2-(4-hydroxyphenyl)-1-[omega-[(2-pyridylmethyl)amino]pentyl]indole]dichloroplatinum (II) complex | 674000 | 16900 | 60% | 15200 | 571000 | 85% | 101% | 54% | Relative uterus weight [4]: 22.1 mg; Relative uterus weight [6]: 16.3 mg
 | 44 mg | 25% | 4% | 52.2 mg | Cc1c(-c2ccc(O)cc2)n(CCCCNCc2ccccn2)c2ccc(O)cc12 |  |  | 87% |  |  | 73% | 96% | 76% | Activity [12]: 37800; Relative uterus weight [13]: 22.1 mg; Cell no/dish [14]: 452000; Relative uterus weight [17]: 15 mg; Activity [19]: 33100; Cell no/dish [21]: 598000
48 mg |  |  |  |  | [5-hydroxy-3-methyl-2-(4-hydroxyphenyl)-1-[omega-[(2-pyridylmethyl(1-ethyl))amino]hexyl]indole]dichloroplatinum (II) complex |  |  |  |  |  |  |  |  | T/C [22]: 104%; Tumor weight [23]: 80 mg; Relative uterus weight [24]: 35.7 mg; T/C [25]: 21%; Relative uterus weight [26]: 20.2 mg
 | 44 mg | 5% | 9% | 42.6 mg | Cc1c(-c2ccc(O)cc2)n(CCCCCNCc2ccccn2)c2ccc(O)cc12 | 430000 | 21600 | 76% | 18900 | 287000 | 43% | 64% | 67% | Relative uterus weight [27]: 13.3 mg; Relative uterus weight [28]: 16.4 mg
